From ChEMBL document CHEMBL1926650, “Bioactive lignans from the rhizomes of Acorus gramineus” (J Nat Prod, 2011)

Key:
[1] = tested on: SK-MEL-2; test: Cytotoxicity against human SK-MEL-2 cells by sulforhodamine B assay; type: functional, cell-based
[2] = tested on: A549; test: Cytotoxicity against human A549 cells by sulforhodamine B assay; type: functional, cell-based
[3] = tested on: SK-OV-3; test: Cytotoxicity against human SKOV3 cells by sulforhodamine B assay; type: functional, cell-based
[4] = tested on: BV-2; test: Anti-neuroinflammatory activity in mouse BV2 cells assessed as inhibition of LPS-induced NO production pretreated for 30 mins before LPS-stimulation measured after 24 hrs by Griess reaction; type: functional, cell-based
How it was run: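 Murine BV-2 microglia activated with LPS; NO output was estimated from nitrite, its soluble oxidation product, measured in the culture medium with the Griess reaction. The value is the IC50 for lowering that nitrite.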

[5] = Cytotoxicity against LPS-stimulated mouse BV2 cells assessed as cell viability after 24 hrs by MTT assay relative to control; type: cell-based, BV-2; details: read-out: Activity
[6] = tested on: HUVEC; test: Cytotoxicity against HUVEC by sulforhodamine B assay; type: cell-based; details: Homo sapiens
[7] = tested on: HUVEC; test: Selectivity index, ratio of IC50 for HUVEC to IC50 for human SKMEL2 cells

With `COc1cc([C@@H](O)[C@@H](CO)Oc2ccc(CCCO)cc2OC)ccc1O` the IC50 [1] was over 10 µM, the IC50 [2] was over 10 µM and the IC50 [3] was over 10 µM. It also gave an IC50 [4] of 52 µM and a viability at 24 h [5] of 97.5%.
Work on `COc1cc([C@H](O)[C@H](CO)Oc2ccc(CCCO)cc2OC)ccc1O` yielded an IC50 [1] of over 10 µM, an IC50 [2] of over 10 µM and an IC50 [3] of over 10 µM. For the same compound, the IC50 [4] was 53 µM and the viability at 24 h [5] was 96.7%.
Compound `COc1ccc([C@H]2O[C@H](c3cc(OC)c(OC)c(OC)c3)[C@@H](C)[C@@H]2C)cc1OC` has an IC50 [1] of over 10 µM, an IC50 [2] of over 10 µM and an IC50 [3] of over 10 µM. For the same compound, the IC50 [4] was 125 µM and the viability at 24 h [5] was 87.3%.
Compound `C/C=C/c1cc(OC)c(O[C@H](C)[C@H](O)c2cc(OC)c(OC)c(OC)c2)c(OC)c1` has an IC50 [1] of over 10 µM, an IC50 [2] of over 10 µM and an IC50 [3] of over 10 µM. For the same compound, the IC50 [4] was over 200 µM and the viability at 24 h [5] was 101%.
`C/C=C/c1cc(OC)c(O[C@H](C)[C@H](O)c2ccc(OC)c(OC)c2)c(OC)c1` showed an IC50 [1] of over 10 µM, an IC50 [2] of over 10 µM and an IC50 [3] of over 10 µM. It also gave an IC50 [4] of 176 µM and a viability at 24 h [5] of 102%.
For `COc1cc([C@@H]2c3cc4c(cc3[C@@H](O[C@@H]3O[C@@H]5CO[C@@H](C)O[C@H]5[C@H](O)[C@H]3O)[C@H]3COC(=O)[C@H]23)OCO4)cc(OC)c1O` [ETOPOSIDE], the IC50 [1] was 0.41 µM, the IC50 [2] was 0.44 µM and the IC50 [3] was 1.31 µM. The IC50 [6] was 1.86 µM.
In the case of `COc1ccc([C@H]2O[C@H](c3ccc(OC)c(OC)c3)[C@@H](C)[C@H]2C)cc1OC` [GANSCHISANDRINE], the IC50 [1] is reported as over 10 µM, the IC50 [2] is reported as over 10 µM and the IC50 [3] is reported as over 10 µM. It also gave an IC50 [4] of 76 µM and a viability at 24 h [5] of 104%.
In the case of `COc1ccc([C@H]2O[C@H](c3cc(OC)c(OC)c(OC)c3)[C@@H](C)[C@H]2C)cc1OC` [LIGRAMINOL A], the IC50 [1] is reported as 4.53 µM, the “Ratio IC50” value [7] is reported as 6 and the IC50 [2] is reported as 6.92 µM. The IC50 [3] was 9.44 µM, the IC50 [6] was 27.2 µM and the IC50 [4] was 21.5 µM. It also gave a viability at 24 h [5] of 88.6%.
For `COc1cc([C@@H]2O[C@@H](c3cc(OC)c(O)c(OC)c3)[C@H](CO[C@@H]3O[C@H](CO)[C@@H](O)[C@H](O)[C@H]3O)[C@H]2CO)cc(OC)c1O` [LIGRAMINOL B], the IC50 [1] was over 10 µM, the IC50 [2] was over 10 µM and the IC50 [3] was over 10 µM. For the same compound, the IC50 [4] was 23 µM and the viability at 24 h [5] was 84.4%.
Work on `C/C=C\c1ccc(O[C@H](C)[C@H](OC(C)=O)c2ccc(OC)c(OC)c2)c(OC)c1` [LIGRAMINOL C] yielded an IC50 [1] of over 10 µM, an IC50 [2] of 9.54 µM and an IC50 [3] of over 10 µM. It also gave an IC50 [6] of 25.9 µM, an IC50 [4] of 16.2 µM and a viability at 24 h [5] of 90.5%.
In the case of `COc1ccc(C[C@@H](CO)Oc2ccc(CCCO)cc2OC)cc1OC` [LIGRAMINOL D], the IC50 [1] is reported as over 10 µM, the IC50 [2] is reported as 8.28 µM and the IC50 [3] is reported as over 10 µM. It also gave an IC50 [6] of 22.6 µM, an IC50 [4] of 18.4 µM and a viability at 24 h [5] of 98.4%.
In the case of `COc1cc(C[C@H](CO)Oc2ccc(CCCO)cc2OC)ccc1O` [LIGRAMINOL E], the IC50 [1] is reported as over 10 µM, the IC50 [2] is reported as over 10 µM and the IC50 [3] is reported as over 10 µM. It also gave an IC50 [4] of over 200 µM and a viability at 24 h [5] of 97.1%.
`CNC(=N)NCCC[C@H](N)C(=O)O` [TILARGININE] gave an IC50 [4] of 15.4 µM and a viability at 24 h [5] of 98.7%.
For `COc1ccc([C@H]2O[C@@H](c3ccc(OC)c(OC)c3)[C@H](C)[C@H]2C)cc1OC` [VERAGUENSIN], the IC50 [1] was over 10 µM, the IC50 [2] was over 10 µM and the IC50 [3] was over 10 µM. It also gave an IC50 [4] of 48.4 µM and a viability at 24 h [5] of 104%.
